Assay outcomes as filed in PubChem BioAssay.
Pemphigus Ab inh = blocks pemphigus antibody binding to human desmoglein-3; DSG3-coupled beads, scFv-anti-DSG3-GFP binding, flow cytometry; hits give low values; P32926; AID 588358; hit rate 0.48% among 310,000; binding (percent of control), % at 10 µM;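 active = binding more than 3 SD below its plate's average and above zero; inconclusive = below that plate limit but binding exactly zero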;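 also: hits lower antibody fragment binding to DSG3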
Target sequence (P32926 whole entry, looked up, the tested form may be a part): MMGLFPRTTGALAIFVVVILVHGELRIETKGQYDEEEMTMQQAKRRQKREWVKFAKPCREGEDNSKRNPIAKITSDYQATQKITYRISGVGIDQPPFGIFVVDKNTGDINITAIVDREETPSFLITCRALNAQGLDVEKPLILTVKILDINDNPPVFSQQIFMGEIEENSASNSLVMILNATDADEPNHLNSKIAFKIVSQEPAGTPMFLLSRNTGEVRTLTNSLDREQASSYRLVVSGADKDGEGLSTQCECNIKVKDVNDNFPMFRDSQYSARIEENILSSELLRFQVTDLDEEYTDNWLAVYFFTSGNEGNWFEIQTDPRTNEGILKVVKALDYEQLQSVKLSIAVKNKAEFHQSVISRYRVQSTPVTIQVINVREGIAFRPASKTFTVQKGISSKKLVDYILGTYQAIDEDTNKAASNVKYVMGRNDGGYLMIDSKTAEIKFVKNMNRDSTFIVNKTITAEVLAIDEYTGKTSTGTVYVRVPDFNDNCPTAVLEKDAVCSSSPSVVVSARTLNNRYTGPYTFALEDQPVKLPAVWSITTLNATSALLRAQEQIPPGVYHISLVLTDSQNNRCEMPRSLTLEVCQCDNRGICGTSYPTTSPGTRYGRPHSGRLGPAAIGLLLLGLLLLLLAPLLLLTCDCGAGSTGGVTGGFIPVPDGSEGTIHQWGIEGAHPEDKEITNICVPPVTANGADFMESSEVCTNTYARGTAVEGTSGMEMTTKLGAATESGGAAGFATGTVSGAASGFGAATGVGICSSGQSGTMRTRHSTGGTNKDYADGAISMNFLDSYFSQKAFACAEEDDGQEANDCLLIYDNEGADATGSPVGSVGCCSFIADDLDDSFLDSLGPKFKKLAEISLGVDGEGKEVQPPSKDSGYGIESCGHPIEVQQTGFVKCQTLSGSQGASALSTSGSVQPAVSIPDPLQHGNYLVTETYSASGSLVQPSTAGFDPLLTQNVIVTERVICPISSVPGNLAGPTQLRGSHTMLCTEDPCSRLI
GSH bead fluor = compound fluoresces at 488/530 nm on GSH beads; AID 1776; GSH beads flow cytometry, compound fluorescence 488/530 nm; hits give high values; hit rate 0.25% among 190,000; fluorescence (KMESF) at 10 µM; in the data active = fluorescence above about 89;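 also: glutathione beads carrying GST-tagged Bcl family fusion proteins plus one bare bead set; values are compound well signal with DMSO vehicle wells as background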
Arrestin-AP2 inh = inhibitors of human beta-arrestin and AP2 interaction. FITC-arrestin peptide / GST-AP2 beads, flow cytometry; AP2 beta2 appendage carries R879A mutation. inhibition, % at 10 µM. hit rate 0.31% among 340,000. AID 504490;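 active = inhibition above a set limit, near 3 SD of compounds lacking own fluorescence, cut at about 54% in these data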;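 also: plate controls were DMSO wells for no effect and 5 µM unlabelled arrestin peptide for full effect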
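System: GST-tagged AP2 beta2-adaptin appendage (R879A) on 4 µm glutathione beads / Reagent: FITC-arrestin peptide, 50 nM / Detection: HyperCyt-sampled flow cytometry, FL1 channel, ex 488/em 535 nm / Timing: 12 min plus 1 h, RT / Buffer or medium: PBS plus Tween 20 (0.05%) and BSA (0.1%)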
Avidin fluor = compound fluoresces at 488/530 nm on avidin beads; fluorescence (KMESF) at 10 µM; hit rate 0.38% among 220,000; AID 1775; compound fluorescence 488/530 nm, flow cytometry; hits give high values; in the data active = fluorescence above about 47
Arr-AP2 CP1 = inhibitors of human beta-arrestin and AP2 interaction | shares compounds with Arrestin-AP2 inh | GST-AP2 beads, FITC arrestin peptide binding, flow cytometry; GST-fused beta2-adaptin appendage, R879A mutant | inhibition, % at 10 µM | hit rate 2% among 1,300 | AID 504908;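 active = inhibition above a set limit, roughly 3 SD of non-fluorescent compound noise, cut at about 38% in these data; inactive = inhibition at or below that limit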;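 also: loss of bead fluorescence from 50 nM FITC arrestin peptide bound to appendage; 0% = negative control wells and 100% = excess unlabelled arrestin peptide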
GST GSH counter = counter-screen for beta-arrestin AP2 inhibitors: GST-GSH bead binding | hit rate 2% among 1,300 | inhibition, % at 10 µM | GST-fluorescein binding to GSH beads, fluorescence | shares compounds with Arrestin-AP2 inh;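 active = inhibition above 50%, about 3 SD of the inhibition seen with non-fluorescent compounds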;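 also: fluorescein maleimide labelled GST captured on 4 micron glutathione beads; higher means more loss of bead fluorescence from quenching or blocked binding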
Active calls of the source: *; ? = inconclusive; nt = not tested or not shown; ! = a repeat was not active. Only some compounds are listed: those with a hit (about 1.1% of all), similar ones and a draw of the others.

SMILES	Pemphigus Ab inh	GSH bead fluor	Arrestin-AP2 inh	Avidin fluor	Arr-AP2 CP1	GST GSH counter
O=C(CSc1nc2ccccc2c(=O)n1-c1ccccc1)NCc1ccco1	nt	36	-5	4	nt	nt
CC(C)(C)n1ncc2c(=O)n(Cc3ccccc3Br)cnc21	105	nt	24	nt	nt	nt
CCOc1ccccc1C(=O)NC(C)CCc1ccccc1 (stereo not given)	111	nt	1	nt	nt	nt
Cc1cnc(=O)[nH]c1SCc1ccc([N+](=O)[O-])cc1	108	nt	4	nt	nt	nt
O=C(O)C1=CC[C@@H](c2ccc(Cl)cc2)N(S(=O)(=O)c2ccc(Cl)cc2)[C@H]1c1ccc(Br)cc1	99	nt	24	nt	nt	nt
CCOC(=O)C1=C(COC(=O)Cc2ccccc2F)NC(=O)NC1C (stereo not given)	105	nt	16	nt	-5	-10
CCC1(c2ccccc2)NC(=O)N(CC(=O)Nc2ccc3c(c2)OCO3)C1=O (stereo not given)	101	35	-4	14	nt	nt
c1ccc2c(c1)c1ccccc1n2CN1CCOCC1	97	18	83*	6	-1	-9
COc1cc(C(=O)OCCNC(=O)c2cccnc2)cc(OC)c1OC	94	nt	58*	nt	-3	-12
O=C(Cn1ccc(=O)[nH]c1=O)c1ccc([N+](=O)[O-])o1	105	nt	nt	nt	nt	nt
Cc1c(-c2nnc(-c3ccc(C(F)(F)F)cc3)o2)cnn1-c1ccccc1	112	61	9	9	nt	nt
CN1/C(=C/C(=O)c2ccc(Cl)cc2)Sc2cc3c(cc21)OCO3	111	13	103*	15	-1	-5
Cn1ccnc1SCc1cn2ccccc2n1	94	45	83*	15	3	5
Cc1cccc(NC(=O)c2cccc(S(=O)(=O)Nc3ccccc3C(=O)O)c2)c1	103	nt	58*	nt	-8	-7
N#CC1=C(N)Oc2c(ccc3cccnc23)C1c1ccccc1 (stereo not given)	95	nt	1	6	nt	nt
Cc1cccc(NS(=O)(=O)c2cccc(C(=O)NCC3(N4CCCCC4)CCCCC3)c2)c1	103	nt	-10	nt	-5	-3
CCOC(=O)C1=C(C)NC(C)=C(C(=O)OCC)C1C(=O)OCC(=O)N(C)Cc1ccccc1	96	nt	33	nt	nt	nt
COc1ccc(CCNC(=O)CN(c2ccccc2OC)S(C)(=O)=O)cc1	90	31	21	13	nt	nt
COc1ccc(C(=O)Nc2ccc(C)c(S(=O)(=O)N3CCOCC3)c2)cc1S(=O)(=O)N1CCCC1	104	nt	8	nt	nt	nt
Cc1cc(OC(C)C(=O)NCc2ccncc2)c2c(C)cc(=O)oc2c1 (stereo not given)	94	nt	16	nt	nt	nt
COc1ccc(C2=NCN(c3ccc(C)cc3)C(=S)N2)cc1	108	10	80*	13	3	-12
Fc1ccc(CSc2ccc(-c3ccc4c(c3)OCO4)nn2)cc1	nt	16	7	18	nt	nt
Cc1ccc(CCNC(=O)CCS(=O)(=O)c2cc3c(cc2C)NC(=O)CO3)cc1	85	nt	11	nt	nt	nt
CCn1ncc(C(=O)Nc2ccc(F)cc2)c1C	105	nt	-12	nt	nt	nt
O=C(NNC1=NS(=O)(=O)c2ccccc21)c1ccc([N+](=O)[O-])cc1	nt	nt	18	nt	nt	nt
SMILES	Pemphigus Ab inh	GSH bead fluor	Arrestin-AP2 inh	Avidin fluor	Arr-AP2 CP1	GST GSH counter
CCc1cc(=O)oc2c3c(cc(OCC(=O)N[C@H](C(=O)O)[C@H](C)CC)c12)OC(C)(C)CC3	98	nt	28	nt	nt	nt
CCN(CC)C(=O)Nc1c(C)n(C)n(-c2ccccc2)c1=O	102	18	65*	6	0	-3
O=C(NCc1ccccc1OC(F)(F)F)C1CCC(=O)N(Cc2cccc(F)c2)C1 (stereo not given)	112	nt	-14	nt	nt	nt
O=C(O)CCc1ccc(-c2ccccc2)n1CC(=O)O	103	12	30	8	nt	nt
CCOC(=O)C1=C(COC(=O)COc2cccc(C)c2C)NC(=O)NC1C (stereo not given)	91	nt	-11	nt	0	3
O=C1C=C(c2cc3ccccc3s2)CCC1	101	nt	49	nt	nt	nt
COc1cccc2c1CCC1=CC(=O)CCC12C (stereo not given)	87	nt	14	nt	nt	nt
CCOC(=O)C1=C(COC(=O)CCc2ccccc2)NC(=O)NC1C (stereo not given)	106	nt	3	nt	-7	-2
CCc1sc(C(=O)NNC(=O)c2cncc(Br)c2)cc1C	99	nt	-7	nt	nt	nt
O=C(Cn1ccnc1)c1ccc(Cl)cc1	94	nt	55*	nt	-18	0
CCn1c(SCC(=O)N2CCN(c3ccccc3)CC2)nc2c([nH]c3ccccc32)c1=O	103	nt	3	nt	nt	nt
c1ccc(SC23CC4CC(CC(C4)C2)C3)nc1	108	nt	nt	nt	nt	nt
Cc1ccc(-c2nn(CC(N)=O)c(=O)c3ccccc23)cc1S(=O)(=O)N(C)C	98	24	6	34	nt	nt
N#Cc1c(NC(=O)CSc2ncnc3c2cnn3-c2ccccc2Cl)sc2c1CCCC2	91	9	60*	24	-19	0
O=Cc1cccc(OC(=O)Nc2ccccc2)c1	108	nt	3	nt	nt	nt
Clc1ncccc1OCc1ccccc1	nt	nt	6	nt	nt	nt
CC(=O)c1cccc(CN2CCCCC2C(=O)Nc2ccc(Oc3ccccc3)nc2)c1 (stereo not given)	145	nt	-5	nt	nt	nt
NNC(=O)c1cc(O)c(O)c(O)c1	84	17	11	4	23	7
COc1ccc(S(=O)(=O)N2CCCCCC2)cc1C(=O)NCCc1ccccc1	105	nt	61*	nt	19	-3
O=C1C=CC(=O)N1Cc1ccccn1	100	nt	-6	nt	nt	nt
CCOC(=O)c1c(C)[nH]c(C(=O)CN2C(=O)C(=O)N(CC(C)C)C2=O)c1C	103	12	56*	24	0	-3
CCC(C)Sc1nc(O)c(Cc2ccccc2)c(=O)[nH]1 (stereo not given)	nt	17	0	16	nt	nt
Oc1c(C=C2N=c3ccccc3=N2)sc(=S)n1C1CCCC1	92	9	110*	3	-2	-1
CC(NC(=O)c1cc(S(=O)(=O)N2CCOCC2)ccc1N1CCCC1)c1ccc(Cl)c(Cl)c1 (stereo not given)	101	nt	-7	nt	13	-1
COc1nc(N)nc2nc[nH]c12	nt	nt	-2	nt	nt	nt
CC(=O)c1cccc(N(C(=O)c2csnn2)C(C(=O)NC2CCCC2)c2ccccc2)c1 (stereo not given)	102	nt	17	nt	nt	nt
CCn1c(=O)n(CC)c2cc(N3CCCC3)c(NC(=O)c3ccc(F)cc3)cc21	101	nt	7	nt	11	1
CC1CCN(C(=O)C2COc3ccccc3O2)CC1 (stereo not given)	102	nt	3	nt	nt	nt
Cc1ccc(-c2cc(C(F)(F)F)n3ncc(C(=O)N4CCCc5ccccc54)c3n2)cc1	113	16	-6	10	49*!	56*!
